Experimental data as given in ChEMBL document CHEMBL1765029, “Synthesis and biological evaluation of estradiol linked pyrrolo[2,1-c][1,4]benzodiazepine (PBD) conjugates as potential anticancer agents” (2011).
Activity calls are given as the source filed them. The calls are words filed in the database; no cut-off is given here.

Test system: MCF7
Test: Cell cycle arrest in human MCF7 cells assessed as accumulation at S phase using propidium iodide staining at 4 uM after 24 hrs by flow cytometry
Type: functional
Procedure, shortened: (§1)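 MCF-7 cells (5 × 10⁵ per 60 mm dish) grown 24 h, then exposed to 4 µM compound for a further 24 h; DMSO-treated control. Cells trypsinised, fixed in ice-cold 70% ethanol at 4 °C for 30 min, RNase-treated (1 mg/mL, 37 °C, 30 min), stained with propidium iodide/citrate/Triton X-100. DNA content read on 20,000 events by flow cytometry; percent cells per phase reported.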

SMILES | Activity
COc1cc2c(cc1OCc1cn(CCCOc3ccc4c(c3)CC[C@@H]3[C@@H]4CC[C@]4(C)[C@@H](O)CC[C@@H]34)nn1)N=C[C@@H]1C[C@@H](F)CN1C2=O | 30.59%

Test system: MCF7
Test: Down regulation of HDAC-3 protein in human MCF7 cells at 4 uM after 24 hrs by Western blot analysis
Type: functional, cell-based
Procedure, shortened: (§2)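 MCF-7 cells (5 × 10⁵ per 60 mm dish) grown 24 h, then treated at 4 µM for 24 h. Lysis in ice-cold RIPA buffer with protease/phosphatase inhibitors; protein measured by Bradford. Fifty µg per lane resolved on 12% SDS-PAGE and transferred to PVDF. Blocked 2 h, primary antibody overnight at 4 °C, chemiluminescent detection; β-actin as loading control.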

SMILES | Activity
COc1cc2c(cc1OCc1cn(CCCOc3ccc4c(c3)CC[C@@H]3[C@@H]4CC[C@]4(C)[C@@H](O)CC[C@@H]34)nn1)N=C[C@@H]1C[C@@H](F)CN1C2=O | Active

Test system: A2780
Test: Cytotoxicity against human A2780 cells by sulforhodamine B method
Type: functional

SMILES | GI50
COc1cc2c(cc1OCc1cn(CCCOc3ccc4c(c3)CC[C@@H]3[C@@H]4CC[C@]4(C)[C@@H](O)CC[C@@H]34)nn1)N=C[C@@H]1C[C@@H](F)CN1C2=O | < 100 nM

Test system: MCF7
Test: Down regulation of HDAC-1 protein in human MCF7 cells at 4 uM after 24 hrs by Western blot analysis
Type: functional, cell-based
Procedure, shortened: as §2

SMILES | Activity
COc1cc2c(cc1OCc1cn(CCCOc3ccc4c(c3)CC[C@@H]3[C@@H]4CC[C@]4(C)[C@@H](O)CC[C@@H]34)nn1)N=C[C@@H]1C[C@@H](F)CN1C2=O | Active

Test system: MCF7
Test: Cell cycle arrest in human MCF7 cells assessed as accumulation at G0 phase using propidium iodide staining at 4 uM after 24 hrs by flow cytometry
Type: functional
Procedure, shortened: as §1

SMILES | Activity
COc1cc2c(cc1OCc1cn(CCCOc3ccc4c(c3)CC[C@@H]3[C@@H]4CC[C@]4(C)[C@@H](O)CC[C@@H]34)nn1)N=C[C@@H]1C[C@@H](F)CN1C2=O | 2%

Test system: A549
Test: Cytotoxicity against human A549 cells by sulforhodamine B method
Type: functional

SMILES | GI50
COc1cc2c(cc1OCc1cn(CCCOc3ccc4c(c3)CC[C@@H]3[C@@H]4CC[C@]4(C)[C@@H](O)CC[C@@H]34)nn1)N=C[C@@H]1C[C@@H](F)CN1C2=O | < 100 nM

Test system: not listed separately
Test: Cytotoxicity against human DWD cells by sulforhodamine B method
Type: functional

SMILES | GI50
COc1cc2c(cc1OCc1cn(CCCOc3ccc4c(c3)CC[C@@H]3[C@@H]4CC[C@]4(C)[C@@H](O)CC[C@@H]34)nn1)N=C[C@@H]1C[C@@H](F)CN1C2=O | < 100 nM

Test system: COLO 205
Test: Cytotoxicity against human COLO205 cells by sulforhodamine B method
Type: functional

SMILES | GI50
COc1cc2c(cc1OCc1cn(CCCOc3ccc4c(c3)CC[C@@H]3[C@@H]4CC[C@]4(C)[C@@H](O)CC[C@@H]34)nn1)N=C[C@@H]1C[C@@H](F)CN1C2=O | 110 nM

Test system: MCF7
Test: Induction of apoptosis in human MCF7 cells assessed up-regulation of p21 protein level at 4 uM after 24 hrs by Western blot analysis
Type: functional, cell-based
Procedure, shortened: as §2

SMILES | Activity
COc1cc2c(cc1OCc1cn(CCCOc3ccc4c(c3)CC[C@@H]3[C@@H]4CC[C@]4(C)[C@@H](O)CC[C@@H]34)nn1)N=C[C@@H]1C[C@@H](F)CN1C2=O | Active

Test system: KB
Test: Cytotoxicity against human KB cells by sulforhodamine B method
Type: functional

SMILES | GI50
COc1cc2c(cc1OCc1cn(CCCOc3ccc4c(c3)CC[C@@H]3[C@@H]4CC[C@]4(C)[C@@H](O)CC[C@@H]34)nn1)N=C[C@@H]1C[C@@H](F)CN1C2=O | < 100 nM

Test system: MCF7
Test: Cell cycle arrest in human MCF7 cells assessed as accumulation at G2/M phase using propidium iodide staining at 4 uM after 24 hrs by flow cytometry
Type: functional
Procedure, shortened: as §1

SMILES | Activity
COc1cc2c(cc1OCc1cn(CCCOc3ccc4c(c3)CC[C@@H]3[C@@H]4CC[C@]4(C)[C@@H](O)CC[C@@H]34)nn1)N=C[C@@H]1C[C@@H](F)CN1C2=O | 36.64%

Test system: MCF7
Test: Down regulation of NF-kappa B p65 protein in human MCF7 cells at 4 uM after 24 hrs by Western blot analysis
Type: functional, cell-based
Procedure, shortened: as §2

SMILES | Activity
COc1cc2c(cc1OCc1cn(CCCOc3ccc4c(c3)CC[C@@H]3[C@@H]4CC[C@]4(C)[C@@H](O)CC[C@@H]34)nn1)N=C[C@@H]1C[C@@H](F)CN1C2=O | Active

Test system: MCF7
Test: Cytotoxicity against human MCF7 cells by sulforhodamine B method
Type: functional

SMILES | GI50
COc1cc2c(cc1OCc1cn(CCCOc3ccc4c(c3)CC[C@@H]3[C@@H]4CC[C@]4(C)[C@@H](O)CC[C@@H]34)nn1)N=C[C@@H]1C[C@@H](F)CN1C2=O | < 100 nM

Test system: MCF7
Test: Induction of apoptosis in human MCF7 cells assessed as DNA fragmentation at 4 uM after 24 hrs by TUNEL assay relative to control
Type: functional, cell-based
Procedure, shortened: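 MCF-7 cells treated at 4 µM for 24 h; untreated cells as control. Nuclear DNA fragmentation detected by TdT-mediated fluorescein-dUTP nick-end labelling (ApoAlert kit). Labelled cells imaged by confocal microscopy, green stain marking TUNEL-positive cells.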

SMILES | Activity
COc1cc2c(cc1OCc1cn(CCCOc3ccc4c(c3)CC[C@@H]3[C@@H]4CC[C@]4(C)[C@@H](O)CC[C@@H]34)nn1)N=C[C@@H]1C[C@@H](F)CN1C2=O | Active

Test system: HOP-62
Test: Cytotoxicity against human HOP62 cells by sulforhodamine B method
Type: functional

SMILES | GI50
COc1cc2c(cc1OCc1cn(CCCOc3ccc4c(c3)CC[C@@H]3[C@@H]4CC[C@]4(C)[C@@H](O)CC[C@@H]34)nn1)N=C[C@@H]1C[C@@H](F)CN1C2=O | < 100 nM

Test system: MCF7
Test: Induction of apoptosis in human MCF7 cells assessed as up-regulation of Bax gene at 4 uM after 24 hrs by Western blot analysis
Type: functional, cell-based
Procedure, shortened: as §2

SMILES | Activity
COc1cc2c(cc1OCc1cn(CCCOc3ccc4c(c3)CC[C@@H]3[C@@H]4CC[C@]4(C)[C@@H](O)CC[C@@H]34)nn1)N=C[C@@H]1C[C@@H](F)CN1C2=O | Active

Test system: MCF7
Test: Cell cycle arrest in human MCF7 cells assessed as accumulation at G1 phase using propidium iodide staining at 4 uM after 24 hrs by flow cytometry
Type: functional
Procedure, shortened: as §1

SMILES | Activity
COc1cc2c(cc1OCc1cn(CCCOc3ccc4c(c3)CC[C@@H]3[C@@H]4CC[C@]4(C)[C@@H](O)CC[C@@H]34)nn1)N=C[C@@H]1C[C@@H](F)CN1C2=O | 30.76%

Test system: not listed separately
Test: Cytotoxicity against human Gurav cells by sulforhodamine B method
Type: functional

SMILES | GI50
COc1cc2c(cc1OCc1cn(CCCOc3ccc4c(c3)CC[C@@H]3[C@@H]4CC[C@]4(C)[C@@H](O)CC[C@@H]34)nn1)N=C[C@@H]1C[C@@H](F)CN1C2=O | < 100 nM

Test system: SiHa
Test: Cytotoxicity against human SiHa cells by sulforhodamine B method
Type: functional

SMILES | GI50
COc1cc2c(cc1OCc1cn(CCCOc3ccc4c(c3)CC[C@@H]3[C@@H]4CC[C@]4(C)[C@@H](O)CC[C@@H]34)nn1)N=C[C@@H]1C[C@@H](F)CN1C2=O | < 100 nM

Test system: MCF7
Test: Reduction in Cdk1 protein level in human MCF7 cells at 4 uM after 24 hrs by Western blot analysis
Type: functional, cell-based
Procedure, shortened: as §2

SMILES | Activity
COc1cc2c(cc1OCc1cn(CCCOc3ccc4c(c3)CC[C@@H]3[C@@H]4CC[C@]4(C)[C@@H](O)CC[C@@H]34)nn1)N=C[C@@H]1C[C@@H](F)CN1C2=O | Active

Test system: MCF7
Test: Cytotoxicity against human MCF7 cells at 4 uM after 24 hrs by MTT assay
Type: functional, cell-based
Procedure, shortened: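 MCF-7 cells seeded at 10,000 per well, incubated overnight, then treated at 4 µM for 24 h; DMSO control. Medium replaced with MTT, 2 h at 37 °C. Formazan solubilised in extraction buffer, absorbance read at 570 nm, expressed as percent viability.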

SMILES | Activity
COc1cc2c(cc1OCc1cn(CCCOc3ccc4c(c3)CC[C@@H]3[C@@H]4CC[C@]4(C)[C@@H](O)CC[C@@H]34)nn1)N=C[C@@H]1C[C@@H](F)CN1C2=O | Active

Test system: MCF7
Test: Induction of apoptosis in human MCF7 cells assessed up-regulation of p53 protein level at 4 uM after 24 hrs by Western blot analysis
Type: functional, cell-based
Procedure, shortened: as §2

SMILES | Activity
COc1cc2c(cc1OCc1cn(CCCOc3ccc4c(c3)CC[C@@H]3[C@@H]4CC[C@]4(C)[C@@H](O)CC[C@@H]34)nn1)N=C[C@@H]1C[C@@H](F)CN1C2=O | Active

Test system: ZR-75-1
Test: Cytotoxicity against human ZR-75-1 cells by sulforhodamine B method
Type: functional

SMILES | GI50
COc1cc2c(cc1OCc1cn(CCCOc3ccc4c(c3)CC[C@@H]3[C@@H]4CC[C@]4(C)[C@@H](O)CC[C@@H]34)nn1)N=C[C@@H]1C[C@@H](F)CN1C2=O | < 100 nM

Target: Tubulin (Homo sapiens) (UniProt P68371+Q9H4B7+P0DPH7+P68366+Q13509+Q71U36+P04350+Q3ZCM7+P07437+P68363+Q9BQE3+Q6PEY2+Q13885+Q9BVA1+Q9BUF5)
Test: Inhibition of tubulin polymerization in human MCF7 cells assessed as disruption of microtubule network at 4 uM after 24 hrs by DAPI based immunofluorescence assay
Type: cell-based
Procedure, shortened: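 MCF-7 cells on glass coverslips incubated 24 h with or without 4 µM compound. Fixed in 4% paraformaldehyde/0.02% glutaraldehyde, permeabilised in −20 °C methanol, blocked 1 h in 1% BSA/PBS. Stained with mouse anti-tubulin primary and Cy3 anti-mouse IgG secondary, nuclei with DAPI. Confocal images scored for microtubule integrity; nocodazole as reference.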

SMILES | inhibition
COc1cc2c(cc1OCc1cn(CCCOc3ccc4c(c3)CC[C@@H]3[C@@H]4CC[C@]4(C)[C@@H](O)CC[C@@H]34)nn1)N=C[C@@H]1C[C@@H](F)CN1C2=O | Active

Test system: PC-3
Test: Cytotoxicity against human PC3 cells by sulforhodamine B method
Type: functional

SMILES | GI50
COc1cc2c(cc1OCc1cn(CCCOc3ccc4c(c3)CC[C@@H]3[C@@H]4CC[C@]4(C)[C@@H](O)CC[C@@H]34)nn1)N=C[C@@H]1C[C@@H](F)CN1C2=O | < 100 nM

Test system: MCF7
Test: Induction of apoptosis in human MCF7 cells assessed as activation of procaspase-7 at 4 uM after 24 hrs by Western blot analysis
Type: functional, cell-based
Procedure, shortened: as §2

SMILES | Activity
COc1cc2c(cc1OCc1cn(CCCOc3ccc4c(c3)CC[C@@H]3[C@@H]4CC[C@]4(C)[C@@H](O)CC[C@@H]34)nn1)N=C[C@@H]1C[C@@H](F)CN1C2=O | Active
